The values below come from ChEMBL document CHEMBL1255454, “Systematic approach to optimizing specifically targeted antimicrobial peptides against Streptococcus mutans” (2010).

One assay has as its system Streptococcus sanguinis. As to the kind of experiment: Antimicrobial activity against Streptococcus sanguinis NY101 after 16 to 20 hrs by broth microdilution assay. Type of assay: functional. The method, boiled down: (§1)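 Broth microdilution. Twofold peptide dilutions were made in 50% BHI–50% sterile water for oral streptococci and in 1× Mueller-Hinton broth for the other bacteria. First round 500 to 0.97 µg/ml; a second round of 64 to 0.5 µg/ml was run in some cases, reporting its mode. Inoculum ~1 × 10^5 CFU/ml, 37°C for 16–20 h. Read A600; MIC taken as complete inhibition or ≥90% turbidity reduction versus peptide-free control.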
On the technique in general: Broth dilution looks for growth in wells or tubes with falling amounts of substance.

The test system of another assay is Enterococcus faecalis. Briefly: Antimicrobial activity against Enterococcus faecalis after 16 to 20 hrs by broth microdilution assay. Type of assay: functional. In outline:
as §1

Another assay relates to Streptococcus sobrinus. As to the kind of experiment: Antimicrobial activity against Streptococcus sobrinus ATCC 33478 after 16 to 20 hrs by broth microdilution assay. Type of assay: functional. The method, boiled down:
as §1

For a further assay, the system named is Staphylococcus aureus. As to the kind of experiment: Antimicrobial activity against methicillin-resistant Staphylococcus aureus after 16 to 20 hrs by broth microdilution assay. The assay is classed as functional. The method, boiled down: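 MRSA grown aerobically in BHI at 37°C. Broth microdilution: 2-fold peptide dilutions in 1× Mueller-Hinton broth, first round 500 to 0.97 µg/ml; if activity below 62.5 µg/ml, sometimes a second round at 64 to 0.5 µg/ml, reporting the mode. Inoculum ~1 × 10^5 CFU/ml, 37°C for 16-20 h. A600 read. MIC = lowest concentration giving complete inhibition or ≥90% turbidity reduction versus peptide-free control.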

For assay [1], the system named is Streptococcus mutans. Briefly: Antimicrobial activity against Streptococcus mutans UA159 after 16 to 20 hrs by broth microdilution assay. The assay is classed as functional. In outline: as §1
The subject of the next assay is Escherichia coli. As to the kind of experiment: Antimicrobial activity against Escherichia coli W3110 after 16 to 20 hrs by broth microdilution assay. Type of assay: functional. In outline: as §1
The next assay relates to Pseudomonas aeruginosa. As to the kind of experiment: Antimicrobial activity against Pseudomonas aeruginosa PAK after 16 to 20 hrs by broth microdilution assay. Type of assay: functional. The method, boiled down:
as §1

Assay [2] can be described thus: Antimicrobial activity against Streptococcus gordonii Challis DL1 after 16 to 20 hrs by broth microdilution assay. Type of assay: functional, Streptococcus gordonii str. Challis. In outline:
as §1

Assay [3] has as its system Streptococcus mutans. As to the kind of experiment: Antimicrobial activity against Streptococcus mutans UA159 assessed as inhibition of bacterial biofilm formation at 25 uM after 3 mins by fluorescence assay. The assay is classed as functional. The method, boiled down: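 S. mutans UA159 overnight culture was diluted 1:5,000 in TH with 1% sucrose and grown as biofilm for 24 h. Biofilms were exposed 3 min at room temperature to 25 µM fluorescein-labelled peptide in HEPES/NaHCO3/NaCl/MgCl2 buffer with 0.1% CTAB, pH 7.4, then washed twice. Green fluorescence images were taken and biofilm-associated green pixels quantified as binding intensity units.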

A further assay deals with Streptococcus mitis. Briefly: Antimicrobial activity against Streptococcus mitis ATCC 903 after 16 to 20 hrs by broth microdilution assay. The assay is classed as functional. In outline: as §1

Converted amounts (≈) assume the structure as drawn. The source made the active and inactive calls. The rule behind the calls is not given here. Square brackets hold non-standard residues; d marks the D form. Peptide text beside a SMILES is read from it. Aoc = NCCCCCCCC(=O)O Where only a bound is given, the exact number is not on record here.

For the compound `CC[C@H](C)[C@H](NC(=O)[C@H](Cc1ccccc1)NC(=O)[C@H](Cc1cnc[nH]1)NC(=O)[C@H](CCCCN)NC(=O)[C@@H](NC(=O)[C@H](Cc1ccccc1)NC(=O)[C@@H]1CCCN1C(=O)[C@H](Cc1ccc(O)cc1)NC(=O)[C@@H]1CCCN1C(=O)[C@H](Cc1ccccc1)NC(=O)[C@@H](Cc1cnc[nH]1)NC(=O)[C@@H](CC(C)C)NC(=O)[C@@H](Cc1cnc[nH]1)NC(=O)[C@@H](Cc1ccccc1)NC(=O)[C@@H](Cc1cnc[nH]1)NC(=O)[C@H](N)Cc1ccccc1)[C@@H](C)CC)C(=O)N[C@@H](Cc1cnc[nH]1)C(=O)N[C@@H](CCCNC(=N)N)C(=O)N[C@@H](Cc1ccccc1)C(N)=O`, the minimum inhibitory concentration (MIC) (in general, the lowest concentration that inhibits growth of the organism) against Streptococcus sanguinis was 62.5 µg/mL (≈ 24.3 µM); against Enterococcus faecalis, 250 µg/mL (≈ 97.4 µM); in the assay with Streptococcus sobrinus it was 62.5 µg/mL (≈ 24.3 µM); in the assay with Staphylococcus aureus, above 500 µg/mL; with Streptococcus mutans [1], 32 µg/mL (≈ 12.5 µM); with Escherichia coli, 125 µg/mL (≈ 48.7 µM). The compound further had an MIC in the assay on Pseudomonas aeruginosa of 125 µg/mL (≈ 48.7 µM).
On to `CC[C@H](C)[C@H](NC(=O)[C@H](Cc1ccccc1)NC(=O)[C@H](Cc1cnc[nH]1)NC(=O)[C@H](CCCCN)NC(=O)[C@@H](NC(=O)[C@@H](N)Cc1ccccc1)[C@@H](C)CC)C(=O)N[C@@H](Cc1cnc[nH]1)C(=O)N[C@@H](CCCNC(=N)N)C(=O)N[C@@H](Cc1ccccc1)C(=O)NCCCCCCCC(=O)N[C@@H](CCCNC(=N)N)C(=O)N[C@@H](Cc1c[nH]c2ccccc12)C(=O)N[C@@H](CCCNC(=N)N)C(=O)N[C@@H](CCCNC(=N)N)C(=O)N[C@@H](CC(C)C)C(=O)N[C@@H](CC(C)C)C(=O)N[C@@H](CCCCN)C(=O)N[C@@H](CCCCN)C(=O)N[C@@H](CC(C)C)C(=O)N[C@@H](Cc1cnc[nH]1)C(=O)N[C@@H](Cc1cnc[nH]1)C(=O)N[C@@H](CC(C)C)C(=O)N[C@@H](CC(C)C)C(=O)N[C@@H](Cc1cnc[nH]1)C(N)=O` (H-FIKHFIHRF[Aoc]RWRRLLKKLHHLLH-NH2), for which the MIC in [2] is 32 µg/mL (≈ 9.78 µM); against Streptococcus sanguinis it was 32 µg/mL (≈ 9.78 µM); in the assay on Staphylococcus aureus, 62.5 µg/mL (≈ 19.1 µM); against Streptococcus mutans [1] it was 16 µg/mL (≈ 4.89 µM); against Streptococcus mitis, 32 µg/mL (≈ 9.78 µM); against Pseudomonas aeruginosa it was 62.5 µg/mL (≈ 19.1 µM). Also, the inhibition entry in the assay on Streptococcus mutans [3] is “Active”.
Turning to H-AAKHAAHRA-NH2, the minimum inhibitory concentration (MIC) (in assay [2]; against Streptococcus sanguinis; in the assay with Enterococcus faecalis; with Streptococcus sobrinus; in the assay with Staphylococcus aureus; in the assay with Streptococcus mutans [1]) was above 500 µg/mL throughout. The minimal inhibitory concentration (MIC) in the assay on Escherichia coli, with Streptococcus mitis and with Pseudomonas aeruginosa was above 500 µg/mL in each case. In the assay on Streptococcus mutans [3], the inhibition result was “inactive”.
On to H-FHFHLHF-NH2, for which the minimum inhibitory concentration (MIC) against Streptococcus sanguinis is 16 µg/mL; in the assay on Enterococcus faecalis it was 16 µg/mL; against Staphylococcus aureus, 32 µg/mL; against Streptococcus mutans [1], 8 µg/mL; in the assay with Escherichia coli it was 8 µg/mL; against Pseudomonas aeruginosa, 16 µg/mL. In the assay with Streptococcus mutans [3], the inhibition entry is “Active”.
Regarding H-FHFHLHFASASAFIKHFIHRF-NH2, the MIC in the assay on Streptococcus sanguinis turned out to be 32 µg/mL; against Enterococcus faecalis it was 62.5 µg/mL; against Streptococcus sobrinus, 32 µg/mL; against Staphylococcus aureus, 62.5 µg/mL; in the assay with Streptococcus mutans [1], 16 µg/mL; in the assay on Escherichia coli it was 62.5 µg/mL. Also, in the assay with Pseudomonas aeruginosa, the minimum inhibitory concentration (MIC) stood at 125 µg/mL.
H-FHFHLHFGGGFIKHFIHRF-NH2: the MIC against Streptococcus sanguinis was 62.5 µg/mL; against Enterococcus faecalis, 62.5 µg/mL; against Streptococcus sobrinus it was 62.5 µg/mL; with Staphylococcus aureus, 125 µg/mL; against Streptococcus mutans [1], 32 µg/mL; in the assay on Escherichia coli it was 62.5 µg/mL. The compound further yielded a minimal inhibitory concentration (MIC) with Pseudomonas aeruginosa of 62.5 µg/mL.
With H-FHFHLHFPSGSPFIKHFIHRF-NH2, the minimal inhibitory concentration (MIC) against Streptococcus sanguinis was 62.5 µg/mL; in the assay with Enterococcus faecalis it was 250 µg/mL; against Streptococcus sobrinus it was 62.5 µg/mL; with Staphylococcus aureus, above 500 µg/mL; against Streptococcus mutans [1], 62.5 µg/mL; in the assay on Escherichia coli it was 125 µg/mL. For the same compound, the MIC against Pseudomonas aeruginosa was above 500 µg/mL. For the same compound, the inhibition entry in the assay on Streptococcus mutans [3] was “Active”.
For the compound H-FHFHLHFPSPSPFIKHFIHRF-NH2, the MIC is 125 µg/mL against Streptococcus sanguinis; 250 µg/mL with Enterococcus faecalis; 125 µg/mL against Streptococcus sobrinus; above 500 µg/mL against Staphylococcus aureus; 32 µg/mL in the assay on Streptococcus mutans [1]; 62.5 µg/mL with Escherichia coli. In the assay on Pseudomonas aeruginosa, this compound displayed a minimal inhibitory concentration (MIC) of 125 µg/mL.
Take H-FHFHLHFSATFIKHFIHRF-NH2: the minimal inhibitory concentration (MIC) against Streptococcus sanguinis came out at 62.5 µg/mL; against Enterococcus faecalis, 62.5 µg/mL; in the assay with Streptococcus sobrinus, 250 µg/mL; in the assay on Staphylococcus aureus, 125 µg/mL; with Streptococcus mutans [1] it was 16 µg/mL; in the assay with Escherichia coli, 125 µg/mL. This compound displayed a minimum inhibitory concentration (MIC) against Pseudomonas aeruginosa of 125 µg/mL. Further, in the assay with Streptococcus mutans [3], the inhibition result was “Active”.
Regarding H-FIKHFIHRF-NH2, the MIC was above 500 µg/mL in assay [2]; 125 µg/mL against Streptococcus sanguinis; above 500 µg/mL in the assay on Enterococcus faecalis; 125 µg/mL in the assay on Streptococcus sobrinus; above 500 µg/mL in the assay with Staphylococcus aureus; 125 µg/mL in the assay on Streptococcus mutans [1]. For the same compound, the minimal inhibitory concentration (MIC) against Escherichia coli, against Streptococcus mitis and in the assay on Pseudomonas aeruginosa was above 500 µg/mL in each case. Also, the inhibition entry with Streptococcus mutans [3] is “Active”.
With H-FIKHFIHRFSATRWRRLLKKLHHLLH-NH2, the MIC in assay [2] came to 32 µg/mL; against Streptococcus sanguinis, 32 µg/mL; in the assay on Staphylococcus aureus, 16 µg/mL; against Streptococcus mutans [1], 16 µg/mL; against Streptococcus mitis it was 32 µg/mL; against Pseudomonas aeruginosa, 32 µg/mL. In addition, the inhibition entry with Streptococcus mutans [3] was “Active”.
Regarding H-LIKHILHRLGGGFHFHLHF-NH2, the minimum inhibitory concentration (MIC) in the assay with Streptococcus sanguinis turned out to be 62.5 µg/mL; against Enterococcus faecalis, 32 µg/mL; against Streptococcus sobrinus it was 32 µg/mL; in the assay with Staphylococcus aureus it was 62.5 µg/mL; against Streptococcus mutans [1] it was 16 µg/mL; in the assay on Escherichia coli, 250 µg/mL. The same compound registered an MIC against Pseudomonas aeruginosa of 250 µg/mL.
For H-RWRRLLKKLHHLLHSATFIKHFIHRF-NH2, the MIC in assay [2] was 16 µg/mL; in the assay with Streptococcus sanguinis, 16 µg/mL; in the assay on Staphylococcus aureus, 32 µg/mL; against Streptococcus mutans [1], 8 µg/mL; in the assay with Streptococcus mitis, 16 µg/mL; in the assay with Pseudomonas aeruginosa, 32 µg/mL. Also, in the assay on Streptococcus mutans [3], the inhibition entry was “Active”.
Consider H-RWRRLLKKLHHLLHSGGFIKHFIHRF-NH2, for which the MIC worked out at 16 µg/mL in assay [2]; 32 µg/mL with Streptococcus sanguinis; 32 µg/mL against Staphylococcus aureus; 8 µg/mL in the assay on Streptococcus mutans [1]; 32 µg/mL with Streptococcus mitis; 32 µg/mL in the assay on Pseudomonas aeruginosa.
On to H-RWRWRWFGGGFIKHFIHRF-NH2, for which the MIC in [2] is 32 µg/mL; in the assay with Streptococcus sanguinis, 32 µg/mL; against Staphylococcus aureus, 32 µg/mL; in the assay with Streptococcus mutans [1], 8 µg/mL; against Streptococcus mitis, 32 µg/mL; in the assay with Pseudomonas aeruginosa, 62.5 µg/mL.
For H-RWRWRWFSATFIKHFIHRF-NH2, the MIC is 62.5 µg/mL in [2]; 32 µg/mL against Streptococcus sanguinis; 62.5 µg/mL against Staphylococcus aureus; 8 µg/mL against Streptococcus mutans [1]; 16 µg/mL in the assay on Streptococcus mitis; 62.5 µg/mL in the assay with Pseudomonas aeruginosa.
On to H-RWRWRWFSGGFIKHFIHRF-NH2, for which the MIC in [2] stood at 32 µg/mL; against Streptococcus sanguinis, 32 µg/mL; against Staphylococcus aureus it was 32 µg/mL; against Streptococcus mutans [1] it was 8 µg/mL; in the assay with Streptococcus mitis it was 32 µg/mL; against Pseudomonas aeruginosa, 62.5 µg/mL.
For the compound H-WWYNWWQDW-NH2, the MIC (in assay [2]; in the assay with Streptococcus sanguinis; with Enterococcus faecalis; with Streptococcus sobrinus; against Staphylococcus aureus; against Streptococcus mutans [1]) was above 500 µg/mL throughout. Moreover, the MIC against Escherichia coli, in the assay on Streptococcus mitis and against Pseudomonas aeruginosa was above 500 µg/mL throughout.
